Screens: PubChem, several laboratories
T cruzi inh: T. cruzi replication inhibition. inhibition, % (no concentration beside the values). T. cruzi beta-gal in NIH3T3, luminescence, 90 h. AID 1885. actives 1.4% (n = 300,000);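 active = mean inhibition across valid replicates above about 55%, limit read from the data; inconclusive = mean below that limit but half or more replicates reach it; inactive = mean below it, under half of replicates reach it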;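 also: signal also drops with host cell toxicity which is not excluded here; 0% = plate median of DMSO wells and 100% = zero luminescence signal; higher percent means less beta-gal luminescence so fewer parasites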
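Read-out: Parasite load inhibition, % | Test system: Mouse NIH/3T3 fibroblasts infected with β-gal-expressing T. cruzi Tulahuen C4 | Amount: 5,000 cells/well | Medium: DMEM, 2% fetal bovine serum | Signal: GalScreen β-gal luminescence, detergent lysis, 60 min | Timing: 3 h attach, ≥90 h co-culture | Also added: Tulahuen C4 trypomastigotes, 5000/well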
HDAC3 inh: human HDAC3 inhibition; O15379; recombinant HDAC3, fluorogenic peptide/trypsin coupled, fluorescence; inhibition, % at 8.3 µM; actives 0.15% (n = 320,000); in the data active = inhibition above about 26%, passing the limit was not always enough; inconclusive = no clear call, values can overlap the other calls
Target sequence (O15379 whole entry, looked up): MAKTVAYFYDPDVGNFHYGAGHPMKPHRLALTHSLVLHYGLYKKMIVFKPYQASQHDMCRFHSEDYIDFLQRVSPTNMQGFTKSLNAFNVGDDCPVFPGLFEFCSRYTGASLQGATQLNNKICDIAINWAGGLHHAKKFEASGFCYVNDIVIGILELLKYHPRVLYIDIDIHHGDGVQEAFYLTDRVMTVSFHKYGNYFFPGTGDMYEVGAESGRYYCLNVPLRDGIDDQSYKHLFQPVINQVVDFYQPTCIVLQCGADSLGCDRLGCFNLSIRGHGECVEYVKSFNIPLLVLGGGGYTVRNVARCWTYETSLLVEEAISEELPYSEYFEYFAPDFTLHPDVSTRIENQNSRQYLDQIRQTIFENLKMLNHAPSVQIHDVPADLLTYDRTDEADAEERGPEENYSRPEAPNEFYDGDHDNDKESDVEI
Efflux pump mplx: inhibitors of Candida antifungal efflux pumps expressed in yeast. actives 0.44% (n = 330,000). inhibition, % at 10 µM. AID 485275. S. cerevisiae Candida pump triplex, Nile Red efflux;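 active = plate passing quality check with inhibition over a set limit, or well fluorescence over plate mean plus 4 SD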;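 also: Nile Red retained in pooled yeast measured as flow cytometry median fluorescence; 0% = buffer negative control and 100% = Enniatin B positive control; higher means more Nile Red kept so more efflux inhibition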
AI-2 QS mod: modulates the Vibrio harveyi AI-2 quorum sensing system | activity change, % at 7.5 µM | Vibrio harveyi JMH597 AI-2 luminescence/OD600 ratio, 9 h; hits give low values; strain lacks LuxN and CqsS sensors; 0 = neutral-control median | actives 0.4% (n = 300,000); in the data active = activity change below about -75%, passing the limit was not always enough; inconclusive = no clear call, values can overlap the other calls;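 also: luminescence divided by OD600 gain over 9 h not by final OD600 alone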
PolyA inhibitor: inhibitors of polyadenylation in S. cerevisiae; S. cerevisiae SKY197-pL101 polyadenylation reporter, beta-gal luminescence; efflux-impaired pdr1/pdr3 knockout yeast; score 100 = 6 SD above DMSO; activity score, % at 12 µM; actives 0.02% (n = 300,000); AID 1875;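 active = lowest replicate activity score at least 50, where 100 means six control SD above control mean; inconclusive = lowest score under 50 but half or more replicates reach 50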;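 also: yeast exposed to compound for 9 h at 30 °C; higher score means more reporter readthrough which indicates perturbed polyadenylation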
Active calls of the source: *; ? = inconclusive; / = no result given. Only some compounds are listed: those with a hit (about 2.2% of all), similar ones and a draw of the others.

SMILES	T cruzi inh	HDAC3 inh	Efflux pump mplx	AI-2 QS mod	PolyA inhibitor
CN(C)S(=O)(=O)Oc1ccsc1C(=O)Nc1cccc(Cl)c1Cl	61.9*	-0.3	0.0	-2.6	-8.3
S=C(NCC1CCCCC1)Nc1ccc(Oc2ccccc2)cc1	54.6*	13.9	-0.1	5.7	13.8
COc1ccc(NC(C)C(=O)N/N=C/c2ccc([N+](=O)[O-])s2)cc1 (stereo not drawn)	64.8*	5.5	-0.1	78.4	-12.3
C=CCNC(=O)c1c2c(nc3ccccc13)-c1ccccc1CC2	3.4	-3.2	0.0	17.5	-17.8
CCCCN(CC)CCCNC(=S)Nc1ccc2nc3n(c(=O)c2c1)CCCCC3	56.0*	-3.7	0.0	11.4	16.3
C/C(CC(=O)Nc1ccc(Cl)cc1C(F)(F)F)=N\NC(=O)c1ccccn1	2.4	-1.6	1.1	28.3	15.4
Cc1sc2nc(SCc3ccc(C(=O)O)cc3)n(Cc3ccco3)c(=O)c2c1C	60.5*	4.4	0.1	5.6	8.0
Cc1ccc(CNC(=O)CCC2CCCN(Cc3c(C)nn(C(C)C)c3C)C2)o1 (stereo not drawn)	67.4*	4.1	0.2	1.5	-4.0
COC(=O)c1ccc(NC(=O)Cn2nc(C)c3ccccc3c2=O)cc1	-3.0	-5.9	0.0	-96.2*	11.4
COc1ccccc1CN1CCC(n2nccc2NC(=O)CCc2ccccc2)CC1	1.8	-0.8	-0.1	24.4	2.0
COC(=O)c1sccc1NC(=O)COc1ccccc1Cl	1.5	-3.5	0.6	22.5	-14.9
O=C(Nc1cc([N+](=O)[O-])ccc1Cl)c1ccc2c(c1)OCO2	1.6	8.3	0.0	20.3	-6.3
CCCN(CCC)CCNC(=O)C1CCN(Cc2nc(-c3ccc(Cl)cc3)oc2C)CC1	72.5*	1.4	0.0	16.8	4.1
CC(C)c1csc(CN2CCC(CO)(Cc3cccc(F)c3)CC2)n1	68.4*	3.5	0.0	-54.9	-1.4
NC(=O)NC(=O)CN1C(=O)NC(c2ccccc2)(c2ccccc2)C1=O	-4.2	1.7	-0.2	7.3	1.6
CC(C)C[C@H](NC(=O)c1nc[nH]c1C(=O)NCC(=O)OC(C)(C)C)C(=O)OC(C)(C)C	4.1	30.3*	0.3	15.9	-6.4
OCCCCNCc1ccc(OCc2ccc(Cl)cc2Cl)cc1	60.0*	-2.1	0.3	16.9	-33.0
COC(=O)c1ccc(CN2CCCC(CO)(Cc3ccc(F)cc3F)C2)cc1 (stereo not drawn)	27.0	0.3	0.1	26.3	7.9
COc1cccc(CNC(=O)C2CCN(S(=O)(=O)c3ccc(Br)s3)CC2)c1	9.8	-5.7	0.2	/	-0.3
Cc1nn(-c2ccccc2)c(C)c1NC(=O)COc1cc(F)ccc1[N+](=O)[O-]	/	-1.0	0.2	/	/
CSc1ncccc1C(=O)N(C)CC(=O)Nc1cccc(F)c1	-4.3	-3.6	0.1	16.7	-6.8
COCC1CCN(Cc2c(C(=O)N3CCc4ccccc4C3)nc3ccc(Cl)cn23)C1 (stereo not drawn)	4.4	-2.4	0.0	-0.5	-2.2
COc1cccc(/C=N/Nc2ncnc(Cl)c2N)c1O	-3.5	?	-0.2	-81.8*	16.9
CS(=O)(=O)n1nc(OC(=O)c2cccs2)cc1N	-9.3	92.6*	/	10.1	-5.8
CSCCC(NC(=O)c1ccccc1Cl)C(=O)N1CCC1 (stereo not drawn)	-3.8	-2.8	0.0	9.4	8.3
SMILES	T cruzi inh	HDAC3 inh	Efflux pump mplx	AI-2 QS mod	PolyA inhibitor
O=C(NCC1CCCN(Cc2ccc3nonc3c2)C1)c1cccc(C(F)(F)F)c1 (stereo not drawn)	57.6*	-1.2	-0.2	3.5	-15.9
Cc1cc(C)c(CSc2ncc(-c3ccc([N+](=O)[O-])cc3)[nH]2)c(C)c1	58.4*	10.5	-0.2	10.7	-17.8
O=[N+]([O-])c1cn(-c2nc(-c3ccco3)cc(C(F)(F)F)n2)cn1	64.6*	-5.2	-0.1	4.6	-2.0
COc1ccc(NC(=O)Nc2nnc(Cc3ccccc3)s2)cc1	-2.5	0.4	0.3	-15.8	-1.2
O=c1[nH]c(-c2ccccn2)nc(C(F)(F)F)c1Br	65.6*	0.8	-0.2	?	-23.0
O=C(NNC(=O)[C@H]1CC=CC[C@H]1C(=O)O)c1ccc(Cl)cc1Cl	2.9	2.1	0.1	-3.7	8.8
c1ccc(N(c2ccccc2)c2nc(N3CCCC3)nc(-n3ccnc3)n2)cc1	57.0*	-6.9	0.2	23.2	1.6
S=c1[nH]nc(C2CCCCC2)n1/N=C/C=C/c1ccccc1	19.8	18.4	0.3	-92.4*	-4.1
CC12CCC(=O)N1C(C(=O)Nc1ccc(S(=O)(=O)N3CCCCC3)cc1)CS2 (stereo not drawn)	-2.5	6.3	-0.1	-32.6	-5.1
Cc1c(C(=O)N2CCN(Cc3ccc4c(c3)OCO4)CC2)sc2ncnc(N3CCN(c4ccccc4F)CC3)c12	64.0*	-10.0	0.2	9.7	5.4
O=C(NC1CCCC1)C1CCN(C(=O)c2cccc(Cl)c2)CC1	5.4	0.3	-0.1	6.8	8.8
CCCCC(=O)NC(c1ccc(OC)c(OC)c1)c1c(O)ccc2ccccc12 (stereo not drawn)	26.1	1.0	0.0	14.0	-6.9
CC(=O)N1CCc2cc(Br)cc(S(=O)(=O)NCCCN(C)Cc3ccccc3)c21	5.5	1.4	0.0	28.6	-3.1
COc1ccc(CCNC(=O)CN(c2ccccc2OC)S(=O)(=O)c2ccc(C)cc2)cc1	60.3*	-2.2	-0.1	-2.2	7.9
O=C(COC(=O)CNC(=O)c1cccc([N+](=O)[O-])c1)NCc1ccco1	4.4	-16.4	0.3	15.5	10.0
O=C(Nc1ccccc1C(=O)O)c1cccc(NC(=O)c2ccco2)c1	-3.2	3.2	0.6	11.0	5.4
CC(C)C[C@H](N)c1nnc(SCC(=O)Nc2ccc(Br)cc2)o1	-0.4	3.6	0.2	2.2	-10.8
O=S(=O)(NC1c2cccc3cccc(c23)C1N1CCNCC1)c1ccc(Cl)cc1 (stereo not drawn)	35.5	-0.3	0.0	-2.1	-13.9
CCN(CC)C(=O)c1cc(Cl)ccc1NC(=O)c1ccco1	6.3	2.0	-0.1	9.6	-10.1
CCOc1ccccc1C(=O)N/N=C/c1coc2ccc(Cl)cc2c1=O	/	32.3*	0.1	7.3	/
CN1C(=O)/C(=C\c2ccccc2F)Sc2ccc(C(=O)NC3CCN(Cc4ccccc4)CC3)cc21	61.1*	10.0	0.1	6.2	-20.9
O=C(N/N=C/c1ccncc1)c1sc2ccccc2c1Cl	3.3	2.7	-0.1	12.1	16.2
Cc1cc(C)c(Cn2ncn(-c3ccc(Br)cc3)c2=O)c(C)c1	33.8	2.9	0.1	-0.9	41.8
CS(=O)(=O)c1nc(S(=O)(=O)c2ccc(Cl)cc2)c(N2CCOCC2)s1	0.5	5.5	0.0	68.5	-20.5
O=C(OCn1ncc(Cl)c(Cl)c1=O)c1ccc(C(F)(F)F)cc1	63.5*	/	/	14.0	-36.7
Cn1cc(CC(=O)NCCN2CCOCC2)c2ccccc21	-21.5	-5.4	0.6	6.3	-1.0
COc1ccc(OC)c(-c2nc(CN3CCCCC3c3cccnc3)c(C)o2)c1 (stereo not drawn)	59.4*	0.4	0.0	10.0	7.3
